Data set [1] is described as follows: Acute toxicity on intravenous injection in mice. It counts as organism-based. The note with it: mouse, in vivo. An outline of the steps:
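ddY male mice (20–25 g, five per group) given compound by intravenous injection. Compound was dissolved in 1 N NaOH, then brought up in phosphoric acid–saline buffer (pH 7.2). LD50 was determined 7 days later by the Weil method.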

In data set [2] the test system is Escherichia coli. As to the kind of experiment: (§1) In vitro antibacterial activity against Escherichia coli NHJ JC-2. Format: functional, escherichia colin. The essentials: (§2)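 MIC measured by 2-fold serial agar dilution. The growth medium is given as Mueller–Hinton agar in the text and as sensitivity test agar in the table footnote. Value reported in µg/mL.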
The test system of data set [3] is Escherichia coli. The data set is described as follows: In vitro antibacterial activity against Escherichia coli KC-14.
The subject of another data set is Serratia marcescens. The data set is described as follows: (§3) In vitro antibacterial activity against Serratia. Format: functional. The essentials:
as §2

The next data set deals with Proteus vulgaris. As to the kind of experiment: In vitro antibacterial activity against Proteus vulgaris OX-19. It counts as functional. An outline of the steps:
as §2

The nature of data set [4]: Acute toxicity on oral administration in mice. The note with it: mouse, in vivo. Format: organism-based. An outline of the steps: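 ddY male mice (20–25 g, five per group) were dosed orally with a suspension in 0.5% sodium carboxymethylcellulose. LD50 was determined 7 days later by the Weil method.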
Data set [5] concerns Staphylococcus aureus. The data set is described as follows: In vitro antibacterial activity against […] aureus IID 803 -. Format: functional. The essentials: as §2
In data set [6] the test system is Staphylococcus aureus. As to the kind of experiment: In vitro antibacterial activity against Staphylococcus aureus FDA 209P JC-1. Format: functional. An outline of the steps:
as §2

For another data set, the system named is Bacillus subtilis. As to the kind of experiment: In vitro antibacterial activity against Bacillus subtilis ATCC 6633. It counts as functional. The essentials: as §2
In a further data set the test system is Pseudomonas aeruginosa. The data set is described as follows: In vitro antibacterial activity against Pseudomonas aeruginosa IFO 3445. Format: functional. An outline of the steps:
as §2

The next data set concerns Salmonella typhimurium. The data set is described as follows: In vitro antibacterial activity against Salmonella Typhimurium IID 971. It counts as functional, Salmonella enterica subsp. enterica serovar Typhimurium. The note with it: Salmonella enterica. An outline of the steps: as §2
Data set [7] concerns Staphylococcus epidermidis. As to the kind of experiment: In vitro antibacterial activity against Staphylococcus epidermidis IAM 1296. It counts as functional. The essentials: as §2
The next data set relates to Klebsiella pneumoniae. As to the kind of experiment: In vitro antibacterial activity against Klebsiella pneumoniae PCI-602. It counts as functional. The essentials:
as §2

Data set [8] relates to Staphylococcus aureus. As to the kind of experiment: In vitro antibacterial activity against Staphylococcus aureus FDA […] JC-1. It counts as functional. The essentials:
(§4)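 MIC by 2-fold agar dilution on sensitivity test agar (Mueller–Hinton agar per text), in µg/mL.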

For data set [9], the system named is Escherichia coli. The description is as §1. It counts as functional, escherichia colin. An outline of the steps:
as §4
The source holds these as a separate data set.

Data set [10] relates to Escherichia coli. The data set is described as follows: In vivo antibacterial activity against Escherichia coli KC-14 (po). It counts as functional. An outline of the steps: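 Oral protection test in mice infected with E. coli KC-14. Compound suspended in 0.5% sodium CMC and given orally 1 h after infection. ED50 (mg/kg) calculated from cumulative mortality on day 7 after infection by the shortened Weil method, with 95% confidence limits.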

Another data set deals with Serratia. Described as §3. It counts as functional. An outline of the steps:
as §4

Data set [11] is described as follows: Concentration of liberated compound in serum after 120 min at the dose of 50 mg/kg (po). It counts as functional, organism-based. The arrangement: dose 50 mg/kg. An outline of the steps:
(§5)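 ddY male mice (20–25 g, five per group) got 50 mg/kg orally as a 0.5% CMC suspension and were killed by bleeding at 30, 60, 120 or 240 min. Serum was taken after centrifugation at 3000 rpm, 20 min, 4 °C, and deproteinised with 5% aqueous trichloroacetic acid. The released parent quinolone was measured by HPLC with UV detection on an ODS column. Mean ± SE.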

Data set [12] is described as follows: Concentration of liberated compound in serum after 30 min at the dose of 50 mg/kg (po). Format: ADME, organism-based. The arrangement: dose 50 mg/kg. The note with it: in vivo, 0.5 h. The essentials: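 ddY male mice (20–25 g, five per group) given 50 mg/kg orally as a suspension in 0.5% CMC and killed by bleeding at 30 min. Serum was separated by centrifugation (3000 rpm, 20 min, 4 °C) and deproteinized with 5% aqueous trichloroacetic acid. Liberated NFLX was quantified by reversed-phase (ODS) HPLC with UV detection. Values are mean ± SE.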

The nature of data set [13]: Concentration of liberated compound in serum after 60 min at the dose of 50 mg/kg (po). It counts as functional, organism-based. The arrangement: dose 50 mg/kg. The essentials:
as §5

Data set [14] can be described thus: Concentration of liberated compound in serum after 240 min at the dose of 50 mg/kg (po). It counts as functional, organism-based. Details: dose 50 mg/kg. The essentials:
as §5

Usually LD50 stands for the dose expected to kill half of the subjects tested. Lower therefore signals greater toxicity. A word on the MIC: it is the lowest concentration found to suppress growth. The term ED50 denotes the dose that gives a 50% effect, or the effect in half of the subjects.

Molecules are shown by their SMILES. Converted amounts (≈) assume the structure as drawn. A value given as a limit tells only on which side of the number the result lay.

For `CCn1cc(C(=O)O)c(=O)c2cc(F)c(N3CCN(O)CC3)cc21`, the 50% lethal dose (LD50) in data set [1] is over 500 mg/kg; in data set [4], over 4000 mg/kg. In addition, the MIC against Escherichia coli [2] turned out to be 1.56 µg/mL (≈ 4.65 µM); against Escherichia coli [3], 0.39 µg/mL (≈ 1.16 µM); in the data set with Serratia marcescens it was 3.13 µg/mL (≈ 9.33 µM); against Proteus vulgaris, 0.05 µg/mL (≈ 0.149 µM); with Staphylococcus aureus [5], 1.56 µg/mL (≈ 4.65 µM); in the data set on Staphylococcus aureus [6] it was 0.78 µg/mL (≈ 2.33 µM). The minimal inhibitory concentration (MIC) came out at 0.2 µg/mL (≈ 0.596 µM) with Bacillus subtilis; 12.5 µg/mL (≈ 37.3 µM) in the data set on Pseudomonas aeruginosa; 0.1 µg/mL (≈ 0.298 µM) against Salmonella typhimurium; 6.25 µg/mL (≈ 18.6 µM) in [7]; 0.05 µg/mL (≈ 0.149 µM) against Klebsiella pneumoniae.
On to `O=C(O)c1cn(C2CC2)c2cc(N3CCN(O)CC3)c(F)cc2c1=O`, for which the minimum inhibitory concentration (MIC) against Staphylococcus aureus [8] stood at 0.39 µg/mL (≈ 1.12 µM); against Escherichia coli [3] it was 0.025 µg/mL (≈ 0.072 µM); against Serratia marcescens, 0.78 µg/mL (≈ 2.25 µM); against Proteus vulgaris it was 0.05 µg/mL (≈ 0.144 µM); with Staphylococcus aureus [5], 0.78 µg/mL (≈ 2.25 µM); against Escherichia coli [9], 0.1 µg/mL (≈ 0.288 µM). Further, the MIC against Bacillus subtilis stood at 0.39 µg/mL (≈ 1.12 µM); against Pseudomonas aeruginosa, 1.56 µg/mL (≈ 4.49 µM); with Salmonella typhimurium, 0.025 µg/mL (≈ 0.072 µM); in data set [7] it was 1.56 µg/mL (≈ 4.49 µM); against Klebsiella pneumoniae it was 0.025 µg/mL (≈ 0.072 µM). For the same compound, the LD50 in [4] is over 4000 mg/kg. The compound further came in with an ED50 with Escherichia coli [10] of 0.37 mg/kg.
For `O=C(O)c1cn(C2CC2)c2cc(N3CCNCC3)c(F)cc2c1=O` [CIPROFLOXACIN], the MIC in the data set on Staphylococcus aureus [8] was 0.39 µg/mL (≈ 1.18 µM); against Escherichia coli [3], 0.0125 µg/mL (≈ 0.0377 µM); against Proteus vulgaris, 0.05 µg/mL (≈ 0.151 µM); against Staphylococcus aureus [5], 0.78 µg/mL (≈ 2.35 µM); in the data set on Serratia it was 0.2 µg/mL (≈ 0.604 µM); in the data set with Bacillus subtilis, 0.39 µg/mL (≈ 1.18 µM). In addition, the MIC stood at 0.78 µg/mL (≈ 2.35 µM) in the data set with Pseudomonas aeruginosa, 0.025 µg/mL (≈ 0.0754 µM) with Salmonella typhimurium, 1.56 µg/mL (≈ 4.71 µM) in data set [7] and 0.025 µg/mL (≈ 0.0754 µM) against Klebsiella pneumoniae. In the data set with Escherichia coli [10], it took a dose of 0.84 mg/kg to reach the 50% effect level (ED50).
Consider `CCn1cc(C(=O)O)c(=O)c2cc(F)c(N3CCNCC3)cc21` [NORFLOXACIN], for which the Concentration in data set [11] was 1.09 µg/mL; in data set [12], 4140 ng/mL; in data set [13] it was 2.8 µg/mL; in data set [14] it was 0.47 µg/mL. In addition, the 50% lethal dose (LD50) in [1] is 314 mg/kg; in data set [4], over 4000 mg/kg. Besides, the MIC with Staphylococcus aureus [8] stood at 0.39 µg/mL (≈ 1.22 µM); in the data set on Escherichia coli [3], 0.2 µg/mL (≈ 0.626 µM); against Proteus vulgaris, 0.1 µg/mL (≈ 0.313 µM); in the data set with Staphylococcus aureus [5], 1.56 µg/mL (≈ 4.89 µM); against Escherichia coli [9], 0.2 µg/mL (≈ 0.626 µM); in the data set on Serratia, 0.39 µg/mL (≈ 1.22 µM). The minimum inhibitory concentration (MIC) in the data set on Bacillus subtilis was found to be 0.39 µg/mL (≈ 1.22 µM); against Pseudomonas aeruginosa, 1.56 µg/mL (≈ 4.89 µM); against Salmonella typhimurium, 0.05 µg/mL (≈ 0.157 µM); in data set [7] it was 3.13 µg/mL (≈ 9.8 µM); with Klebsiella pneumoniae it was 0.1 µg/mL (≈ 0.313 µM).

The values above are taken from ChEMBL document CHEMBL1124996, “Synthesis of antimicrobial agents. 3. Syntheses and antibacterial activities of 7-(4-hydroxypiperazin-1-yl)quinolones” (J Med Chem, 1990).
